# Key:
# Assay type in all cases: functional
# [1] = test system: Candida albicans; test: Antifungal activity against Candida albicans ATCC 10213
# In short: (§1)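 CLSI M27-A3 broth microdilution in RPMI-1640 buffered to pH 7.0 with MOPS. Inoculum 1-5 × 10^3 CFU/mL. Compound twofold dilutions from 250 to 0.24 µg/ml, final DMSO <1%. Incubated at 35 °C in a moist, dark chamber and read at 48 h. MIC is the lowest concentration giving total growth inhibition. For MFC, 5 µL from clear wells was plated in duplicate on SDA; MFC is the lowest concentration with no growth.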
# [2] = test system: Candida tropicalis; test: Antifungal activity against Candida tropicalis C 131 2000; in short: as §1
# [3] = test system: Saccharomyces cerevisiae; test: Antifungal activity against Saccharomyces cerevisiae ATCC 9763; in short: as §1
# [4] = test system: Cryptococcus neoformans; test: Antifungal activity against Cryptococcus neoformans ATCC 32264; in short: as §1
# [5] = test system: Aspergillus fumigatus; test: Antifungal activity against Aspergillus fumigatus ATCC 26934
# In short: (§2)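 Broth microdilution per CLSI M38-A2 in RPMI-1640 with MOPS at pH 7.0. Inoculum 1-5 × 10^3 CFU/mL, with twofold compound dilutions spanning 250-0.24 µg/ml (final DMSO <1%). Plates incubated at 35 °C, moist and dark, and read when the control fungus had grown. MIC is total growth inhibition. MFC comes from subculturing clear wells in duplicate onto SDA.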
# [6] = test system: Aspergillus flavus; test: Antifungal activity against Aspergillus flavus ATCC 9170; in short: as §2
# [7] = test system: Aspergillus niger; test: Antifungal activity against Aspergillus niger ATCC 9029; in short: as §2
# [8] = test system: Nannizzia gypsea; test: Antifungal activity against Microsporum gypseum C 115 2000
# In short: (§3)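 Dermatophytes tested by CLSI M38-A2 microdilution in MOPS-buffered RPMI-1640 at pH 7.0. Inoculum 1-5 × 10^3 CFU/mL; compounds 250 to 0.24 µg/ml in twofold steps, final DMSO <1%. Incubated at 28 °C in a moist, dark chamber and read according to control growth. MIC is the lowest concentration with complete inhibition. MFC is the lowest concentration with no growth after duplicate subculture on SDA.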
# [9] = test system: Trichophyton rubrum; test: Antifungal activity against Trichophyton rubrum C 113 2000; in short: as §3
# [10] = test system: Trichophyton mentagrophytes; test: Antifungal activity against Trichophyton mentagrophytes ATCC 9972; in short: as §3
SMILES,MIC [1] [µg/mL],MIC [2] [µg/mL],MIC [3] [µg/mL],MIC [4] [µg/mL],MIC [5] [µg/mL],MIC [6] [µg/mL],MIC [7] [µg/mL],MIC [8] [µg/mL],MIC [9] [µg/mL],MIC [10] [µg/mL],MFC [1] [µg/mL],MFC [2] [µg/mL],MFC [3] [µg/mL],MFC [4] [µg/mL],MFC [5] [µg/mL],MFC [6] [µg/mL],MFC [7] [µg/mL],MFC [8] [µg/mL],MFC [9] [µg/mL],MFC [10] [µg/mL]
O=C1CCC(=O)N1CCc1ccccc1,> 250,> 250,> 250,> 250,> 250,> 250,> 250,> 250,> 250,> 250,> 250,> 250,> 250,> 250,> 250,> 250,> 250,> 250,> 250,> 250
O=C1C=CC(O)N1c1ccccc1 (configuration not stated),> 250,> 250,> 250,250,> 250,> 250,> 250,> 250,> 250,> 250,> 250,> 250,> 250,> 250,> 250,> 250,> 250,> 250,> 250,> 250
O=C1C=CC(O)N1Cc1ccccc1 (configuration not stated),> 250,> 250,> 250,250,> 250,> 250,> 250,> 250,> 250,> 250,> 250,> 250,> 250,> 250,> 250,> 250,> 250,> 250,> 250,> 250
CC1=CC(=O)N(c2ccccc2)C1O (configuration not stated),> 250,> 250,> 250,250,> 250,> 250,> 250,> 250,> 250,> 250,> 250,> 250,> 250,> 250,> 250,> 250,> 250,> 250,> 250,> 250
CC1=CC(=O)N(Cc2ccccc2)C1O (configuration not stated),> 250,> 250,> 250,> 250,> 250,> 250,> 250,> 250,> 250,> 250,> 250,> 250,> 250,> 250,> 250,> 250,> 250,> 250,> 250,> 250
CC1=CC(=O)N(CCc2ccccc2)C1O (configuration not stated),> 250,> 250,> 250,> 250,> 250,> 250,> 250,> 250,> 250,> 250,> 250,> 250,> 250,> 250,> 250,> 250,> 250,> 250,> 250,> 250
O=C1CCC(=O)N1Cc1ccccc1,> 250,> 250,> 250,> 250,> 250,> 250,> 250,> 250,> 250,> 250,> 250,> 250,> 250,> 250,> 250,> 250,> 250,> 250,> 250,> 250
O=C1CCC(=O)N1c1ccccc1,> 250,> 250,> 250,> 250,> 250,> 250,> 250,> 250,> 250,> 250,> 250,> 250,> 250,> 250,> 250,> 250,> 250,> 250,> 250,> 250

# Continued, in another order:
MIC [1] [µg/mL],MIC [2] [µg/mL],MIC [3] [µg/mL],MIC [4] [µg/mL],MIC [5] [µg/mL],MIC [6] [µg/mL],MIC [7] [µg/mL],MIC [8] [µg/mL],MIC [9] [µg/mL],MIC [10] [µg/mL],SMILES,MFC [1] [µg/mL],MFC [2] [µg/mL],MFC [3] [µg/mL],MFC [4] [µg/mL],MFC [5] [µg/mL],MFC [6] [µg/mL],MFC [7] [µg/mL],MFC [8] [µg/mL],MFC [9] [µg/mL],MFC [10] [µg/mL]
> 250,> 250,> 250,> 250,> 250,> 250,> 250,> 250,> 250,> 250,O=C1CCC(=O)N1CCCc1ccccc1,> 250,> 250,> 250,> 250,> 250,> 250,> 250,> 250,> 250,> 250
> 250,> 250,> 250,> 250,> 250,> 250,> 250,> 250,> 250,> 250,O=C1CCC(=O)N1CCCCc1ccccc1,> 250,> 250,> 250,> 250,> 250,> 250,> 250,> 250,> 250,> 250
62.5,250,250,62.5,> 250,> 250,> 250,62.5,62.5,31.2,O=C1C=CC(O)N1CCc1ccccc1 (configuration not stated),125,> 250,> 250,> 250,> 250,> 250,> 250,125,125,62.5
62.5,125,62.5,62.5,125,250,> 250,62.5,62.5,31.2,O=C1C=CC(O)N1CCCc1ccccc1 (configuration not stated),> 250,250,125,> 250,250,> 250,> 250,125,250,62.5
> 250,> 250,> 250,250,> 250,> 250,> 250,125,62.5,62.5,O=C1C=CC(O)N1CCCCc1ccccc1 (configuration not stated),> 250,> 250,> 250,> 250,> 250,> 250,> 250,250,250,125
> 250,> 250,> 250,250,> 250,> 250,> 250,250,250,250,CC1=CC(=O)N(CCCc2ccccc2)C1O (configuration not stated),> 250,> 250,> 250,> 250,> 250,> 250,> 250,> 250,> 250,> 250
–,> 250,> 250,> 250,> 250,> 250,> 250,250,250,> 250,O=C(O)/C=C\C(=O)NCCCc1ccccc1,> 250,> 250,> 250,> 250,> 250,> 250,> 250,> 250,> 250,> 250
–,> 250,> 250,> 250,> 250,> 250,> 250,> 250,> 250,> 250,O=C(O)/C=C\C(=O)NCCCCc1ccccc1,> 250,> 250,> 250,> 250,> 250,> 250,> 250,> 250,> 250,> 250
–,> 250,> 250,> 250,> 250,> 250,> 250,250,250,> 250,O=C(O)/C=C\C(=O)NCCc1ccccc1,> 250,> 250,> 250,> 250,> 250,> 250,> 250,> 250,> 250,> 250
